Screening data as filed in PubChem.
The list is not random: actives were taken first. Their share in the collection is about 4.8%.
UPR XBP1 act: activators of adaptive arm of unfolded protein response (XBP1). CHO-XBP1 luciferase reporter, IRE1-XBP1 UPR activation, luminescence; percent of tunicamycin response, DMSO as zero. AID 463104. 330,000 compounds, 0.33% hits. activation, % at 20 µM;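 active = versus positive control, 20 µM dose yields 30% or more activation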;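 also: 100% = tunicamycin at 10 µg/mL and 0% = DMSO only wells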
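Assay system: IRE1-XBP1 luciferase reporter CHO line. Input: 1000 cells/well. Buffer or medium: F12 with 10% serum. Doses: 20 µM, 1% DMSO. Times: overnight seeding at 37 °C, 6 h compound treatment at 37 °C. Technique: Steady-Glo luciferase glow luminescence, 10 min after reagent addition.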
CHOP UPR activ: activators of apoptotic arm of unfolded protein response (CHOP) | CHO-CHOP luciferase reporter, UPR activation, luminescence; percent of tunicamycin response over DMSO baseline | activation, % at 10 µM | 330,000 compounds, 0.34% hits;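 active = at 10 µM dose, activation of 40% or more, normalized to positive control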;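 also: 100% = tunicamycin at 10 µg/mL and 0% = DMSO alone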
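Test system: CHO-CHOP cells, stable luciferase reporter of PERK-eIF2a-CHOP signalling | Quantity: 500 CHO-CHOP cells per well | Buffer or medium: F12 plus 10% serum | Compound dosing: 10 µM single point, 0.5% DMSO | Schedule: 6 h compound treatment, 37 °C | Signal: Luciferase luminescence | Control set: Tunicamycin high control, DMSO low control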
CSC inhib: blocks cancer stem cells. inhibition, % at 7.5 µM. cancer stem cell-like cells viability, luminescence. AID 2717. 300,000 compounds, 1.1% hits; in the data active = inhibition above about 75%; tested in HMLE shEcad cells
Mdm2 MdmX PPI: disrupts the human Mdm2-MdmX interaction; AID 485346; 330,000 compounds, 3% hits; O15151+Q00987; SaOS-2 split-luciferase Mdm2/MdmX complementation, luminescence; inhibition, % at 8 µM;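 active = inhibition of at least 50% at 8 µM in the primary screen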
Target sequence (O15151 whole entry, looked up): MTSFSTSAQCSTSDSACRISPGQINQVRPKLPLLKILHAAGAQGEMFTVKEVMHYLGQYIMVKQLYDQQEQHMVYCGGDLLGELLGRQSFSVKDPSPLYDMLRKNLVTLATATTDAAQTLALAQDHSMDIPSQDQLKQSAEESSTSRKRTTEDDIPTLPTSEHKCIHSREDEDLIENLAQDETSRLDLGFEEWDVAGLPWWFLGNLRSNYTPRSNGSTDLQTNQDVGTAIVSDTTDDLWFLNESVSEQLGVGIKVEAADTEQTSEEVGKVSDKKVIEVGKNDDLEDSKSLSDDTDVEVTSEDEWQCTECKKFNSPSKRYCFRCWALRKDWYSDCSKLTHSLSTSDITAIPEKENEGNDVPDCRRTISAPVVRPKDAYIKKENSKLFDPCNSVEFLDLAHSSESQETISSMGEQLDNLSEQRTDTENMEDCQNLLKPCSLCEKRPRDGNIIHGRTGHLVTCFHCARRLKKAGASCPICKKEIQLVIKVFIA
Target sequence (Q00987 whole entry, looked up): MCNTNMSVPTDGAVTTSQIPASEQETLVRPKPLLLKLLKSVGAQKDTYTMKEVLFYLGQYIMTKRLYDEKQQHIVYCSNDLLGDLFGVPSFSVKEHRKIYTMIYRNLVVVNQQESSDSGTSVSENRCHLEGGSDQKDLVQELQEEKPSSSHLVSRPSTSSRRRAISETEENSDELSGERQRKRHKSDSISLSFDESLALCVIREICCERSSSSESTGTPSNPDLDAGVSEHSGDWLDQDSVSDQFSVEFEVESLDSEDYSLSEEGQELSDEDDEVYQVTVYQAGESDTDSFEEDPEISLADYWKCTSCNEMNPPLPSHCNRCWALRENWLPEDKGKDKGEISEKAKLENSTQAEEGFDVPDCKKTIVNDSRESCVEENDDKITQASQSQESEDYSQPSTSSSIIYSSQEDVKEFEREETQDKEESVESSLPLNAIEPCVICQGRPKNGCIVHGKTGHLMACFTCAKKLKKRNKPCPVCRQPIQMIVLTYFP
Beta apoptosis: beta cell apoptosis inhibition; INS-1E cytokine-induced death, ATP luminescence, 48 h; percent of positive-control rescue, neutral wells zero; protection from apoptosis, % (no concentration beside the values); 300,000 compounds, 0.8% hits; AID 435005;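 active = Every replicate reaches about 75%, or at least half do and their mean reaches it too, limit read from the data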;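 also: 0% = cytokine-treated negative control wells and 100% = positive control rescue; higher means more ATP so stronger rescue from cytokine killing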
SKKanGAS inh: inhibitors of SKKanGAS S. pyogenes growth in kanamycin (SK-promoter or general growth effect); 300,000 compounds, 1.3% hits; BacTiter-Glo, 6 h; inhibition, % at 7.5 µM;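 active = mean replicate score, as percent of positive control median, at least 50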;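 also: strain carries kanamycin resistance gene driven by streptokinase promoter and grows in 40 µg/ml kanamycin; loss of luminescence reflects streptokinase promoter inhibition or plain growth inhibition; 0% = median of DMSO wells and 100% = positive control at its reference dose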
Mdm2 MdmX conf: confirmation of human Mdm2/MdmX interaction inhibitors; shares compounds with Mdm2 MdmX PPI; Mdm2-MdmX binding, luminescent assay; inhibition, % at 8 µM; 10,000 compounds, 55% hits; AID 489028; in the data active = inhibition above about 40%
FLuc counter: inhibits full-length luciferase, flagging false Mdm2/MdmX hits | shares compounds with Mdm2 MdmX PPI | SaOS-2 full-length luciferase counterscreen, luminescence | inhibition, % at 8 µM | 6,200 compounds, 77% hits | AID 504607;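 active = mean inhibition at 8 µM reaching about 37%, which flags the compound as non-specific, limit read from the data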;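 also: p53-null SaOS-2 cells with luciferase driven by a doxycycline-inducible promoter; compound on cells about two nights before reading with doxycycline added after day one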
* = called active by the depositor; . = no result shown; ! = not confirmed by another sample.

SMILES	UPR XBP1 act	CHOP UPR activ	CSC inhib	Mdm2 MdmX PPI	Beta apoptosis	SKKanGAS inh	Mdm2 MdmX conf	others
Cc1c(N=C2N=C(NC(=O)c3cccs3)c3ccccc32)c(=O)n(-c2ccccc2)n1C	13.3	0.3	28.0	77.6*	19.7	21.2	13.1
CC1CCC(NC(=O)CCNC(=O)c2ccc(Br)cc2)CC1 (stereo unspecified)	0.5	3.9	-15.3	-42.6	-5.3	-1.8	.
COC(=O)[C@]1(C)N[C@H](CN(C)C(=O)C2CCCCC2)[C@@H]2C(=O)N(C)C(=O)[C@@H]21	-1.2	-1.0	.	-13.7	.	.	.
COc1ccc(-c2cc(-c3ccccc3)c(C#N)c(S(C)=O)n2)cc1 (stereo unspecified)	3.3	26.9	24.4	81.0*	-6.0	-7.0	20.9
CCc1nc(Nc2ccncc2)c2oc3ccccc3c2n1	-0.4	-1.3	7.8	63.2*	6.0	-0.4	78.6*	FLuc counter=31.6
O=C(CNC(=O)C1COc2ccccc2O1)N/N=C/c1ccc(O)cc1O (stereo unspecified)	-0.1	-3.3	78.2*	50.5*	19.5	8.9	38.1	FLuc counter=70.5*
CCC12C(=O)C(CC)(C(c3ccccc3)=C1c1ccccc1)[C@@H]1C(=O)N(c3ccccc3)C(=O)C12 (stereo partly specified)	-1.4	5.0	19.6	53.8*	28.8	-42.0	65.1*	FLuc counter=59.3*
CC1(c2ccccc2)CC(C)(C)n2c(O)c(C3=NC(=S)NC3=O)c3cccc1c32 (stereo unspecified)	19.1	1.9	19.9	67.8*	4.1	18.4	24.9
CCN1/C(=C2\SC(=S)N(Cc3ccccc3)C2=O)Sc2ccccc21	0.1	-2.4	-8.7	12.9	-3.2	1.5	.
CCOc1ccc2nc(NC3=NC(C)(C)C=C(C)N3)nc(C)c2c1	0.6	-2.0	0.6	71.6*	3.3	-2.9	33.9
Fc1ccc([C@@H]2CCNC[C@H]2COc2ccc3c(c2)OCO3)cc1	-0.6	-0.5	5.8	50.6*	.	4.0	33.5	FLuc counter=55.6*
COc1ccc(CNc2ncc(-c3cccc([N+](=O)[O-])c3)n2C)c(OC)c1OC	-7.8	1.1	-6.6	6.3	-5.5	2.9	.
CC(C)CNC(=O)c1c(N)n(/N=C/c2ccccn2)c2nc3ccccc3nc12	8.5	5.0	4.0	22.3	8.3	-7.5	.
CCOc1ccccc1Nc1nnc(SCC(=O)N(C)C2CCS(=O)(=O)C2)s1 (stereo unspecified)	-0.5	-0.7	.	-9.4	0.9	.	.
O=C(CSc1nnnn1-c1cccc(Cl)c1)Nc1ccc2c(c1)CCC2	-0.2	-1.6	2.5	71.2*	6.1	2.0	36.8	FLuc counter=59.9*
CCCCCn1c(=N)n(CC(O)COc2ccccc2OC)c2ccccc21 (stereo unspecified)	-1.7	-2.3	3.7	60.6*!	21.1	-6.4	27.9
COc1ccc(C(=O)Nn2c(SCC(=O)NC3CCCCC3)nc3ccccc3c2=O)cc1	-6.5	-5.6	17.5	18.4	.	5.6	.
O=[N+]([O-])c1ccc(N/N=C/c2cn(-c3ccccc3)nc2-c2ccccc2)cc1	1.9	4.4	29.4	57.4*	14.6	13.9	39.2	FLuc counter=52.2*
O=C(CNC1CCCCC1)Nc1cccc(C(F)(F)F)c1	-0.1	2.0	-7.8	-4.0	-3.5	-1.2	.
Cc1ccc2oc(=O)n(Cc3ccccc3)c2c1	-4.4	3.4	-2.8	12.7	-3.7	1.7	.
Cc1cccc(/C=C/c2onc(C)c2S(=O)(=O)N2CCC(C(=O)N3CCCCCC3)CC2)c1	-3.0	1.8	43.6	21.1	19.4	17.5	.
CS(=O)(=O)Nc1ccc(S(=O)(=O)N2CCCCCC2)cc1	0.2	3.8	-8.4	16.8	-2.8	-1.0	.
Cc1ccc(N(CC(=O)N2CCc3ccccc3C2)S(C)(=O)=O)cc1	-4.1	-2.4	-8.9	4.2	-4.8	11.4	.
CCN(CC)CCCNC(=O)c1cc2c(-c3cccc(OC)c3)nn(C)c2s1	-0.1	0.4	30.6	23.1	2.0	2.8	.
N#CC(C#N)=Cc1c[nH]c(=O)c(C#N)c1Nc1ccccc1	-3.0	0.6	5.6	-1.9	-0.4	0.3	.
CCCCNC(=O)c1c(N)n(/N=C/c2ccccn2)c2nc3ccccc3nc12	4.3	2.4	4.1	60.3*	0.4	10.1	35.8	FLuc counter=72.3*
